Compound activity: PubChem, Sanford-Burnham Center for Chemical Genomics
Most compounds without a hit are left out; they make up all but 1.7% or so of the library.
Scp1 inh: blocks human Scp-1 phosphatase activity; hit rate 0.88% among 340,000; AID 493091; Recombinant Scp1, phosphopeptide, malachite green phosphate absorbance; inhibition, % at 20 µM; Q9GZU7;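 active = inhibition above about 50% at 20 µM, limit read from the data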;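 also: plate controls were DMSO wells with enzyme for no effect and wells lacking enzyme for full effect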
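Material: truncated SCP-1 phosphatase (76-261aa) / Buffer or medium: 50 mM Tris acetate pH 5.5, 0.005% Tween-20, 10 mM MgCl2 / Compound dosing: one concentration, 20 µM, with 1.0% DMSO / Incubation: 45 min room-temperature reaction, 5 min colour, 30 min stabiliser / Detection: colorimetric free-phosphate detection, absorbance 630 nm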
STEP inh: inhibitors of human striatal-enriched phosphatase STEP; hit rate 0.25% among 360,000; recombinant STEP, OMFP fluorogenic substrate, fluorescence; inhibition, % at 20 µM; AID 588621;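 active = inhibition at 20 µM, scaled per plate between control wells, above about 37%, limit read from the data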;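 also: 0% = DMSO with enzyme and substrate and 100% = substrate only without enzyme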
Target sequence (P54829 whole entry, looked up): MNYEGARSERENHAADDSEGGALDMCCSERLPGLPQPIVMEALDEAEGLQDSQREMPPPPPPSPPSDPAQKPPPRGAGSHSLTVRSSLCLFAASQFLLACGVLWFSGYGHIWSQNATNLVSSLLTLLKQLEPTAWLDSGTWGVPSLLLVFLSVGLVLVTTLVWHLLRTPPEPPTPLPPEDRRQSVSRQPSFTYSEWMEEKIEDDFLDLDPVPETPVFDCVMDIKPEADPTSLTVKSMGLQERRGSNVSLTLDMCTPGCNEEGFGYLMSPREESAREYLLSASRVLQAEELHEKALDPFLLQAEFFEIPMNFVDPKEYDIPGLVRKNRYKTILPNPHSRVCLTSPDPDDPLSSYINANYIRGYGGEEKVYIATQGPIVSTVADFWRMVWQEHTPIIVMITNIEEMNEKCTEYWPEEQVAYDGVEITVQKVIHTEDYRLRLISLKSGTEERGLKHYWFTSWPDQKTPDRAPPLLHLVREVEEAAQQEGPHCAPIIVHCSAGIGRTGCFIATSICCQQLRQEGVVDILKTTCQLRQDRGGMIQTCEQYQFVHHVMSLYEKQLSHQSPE
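medium = Bis-Tris buffer pH 6.0, 2.5 mM DTT, 0.005% Tween 20 | test system = STEP (striatal-enriched tyrosine phosphatase) enzyme, cell-free | measure = normalized % inhibition | compound dosing = 20 µM, 1% DMSO | also added = 25 µM OMFP | schedule = reaction 20 min, ambient temperature | measured by = fluorescence read at 480 nm ex / 540 nm em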
SUMO1 PPI mod: SUMO1-SIM interaction modulation | P63165 | inhibition, % at 20 µM | SUMO1 binding to a labelled peptide, TR-FRET, 1 h | hit rate 0.33% among 360,000; in the data active = inhibition above about 37%
Target sequence (P63165 whole entry, looked up): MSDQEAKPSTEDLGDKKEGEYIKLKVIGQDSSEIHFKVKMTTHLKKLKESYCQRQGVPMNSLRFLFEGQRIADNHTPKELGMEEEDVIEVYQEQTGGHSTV
DNMT1 inh: DNMT1 (human) enzyme inhibition | hit rate 0.83% among 360,000 | P26358 | DNMT1 molecular beacon, Hinp1I cleavage, fluorescence | AID 588458 | inhibition (reported as % activation of signal), % at 10 µM; in the data active = inhibition above about 50%
LMPTP inh: LMPTP (human) inhibition. recombinant LMPTP-A, OMFP fluorogenic substrate, fluorescence intensity. AID 651560. P24666. inhibition, % at 20 µM. hit rate 0.22% among 360,000;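 active = compounds that cut the enzyme signal by at least half of the control window in the single-dose screen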;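 also: plate controls were DMSO wells with enzyme plus substrate for no effect and substrate without enzyme for full effect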
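Test system: LMPTP-A phosphatase enzyme. Amount: LMPTP-A at 0.625 nM final in the reaction. Reagent: OMFP substrate, 400 µM final. Times: 50 min at room temperature. Signal: endpoint fluorescence intensity from OMFP dephosphorylation. Read-out basis: % inhibition. Benchmarks: no-enzyme and uninhibited controls.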
The depositor's hits bear a star; ! = not confirmed by another sample.

How did CCn1nnnc1NCc1ccc(SC)cc1 do in these assays?
Scp1 inh: -1; STEP inh: -1; SUMO1 PPI mod: 3; DNMT1 inh: -2; LMPTP inh: 0

What do the screens show for `OCC1(Cc2ccccc2)CCN(C2CCN(c3ccc(F)c(F)c3)CC2)CC1`?
Scp1 inh: -7; STEP inh: 0; SUMO1 PPI mod: -4; DNMT1 inh: -7; LMPTP inh: -1

What do the screens show for `COc1ccc(CCC(=O)NC(C)C)cc1`?
Scp1 inh: -5; STEP inh: 0; SUMO1 PPI mod: 0; DNMT1 inh: 0; LMPTP inh: -2

Results for O=C1Nc2ccc(Br)cc2/C1=N\N=C\C1=C(N2CCOCC2)C(=C/c2ccccc2)/CC1 ?
Scp1 inh: 64*; STEP inh: 8; SUMO1 PPI mod: -18; DNMT1 inh: -20; LMPTP inh: 3

How did COC(=O)[C@]12CCCCC=C1N(CCc1ccc(OC)c(OC)c1)C(=O)[C@H](CC(=O)N1CCN(C(=O)c3ccco3)CC1)C2 do in these assays?
SUMO1 PPI mod: -8; LMPTP inh: -2

What do the screens show for `COCCNC(=O)c1ccc(N2CC3CC(C2)c2cccc(=O)n2C3)c(NC(=O)c2ccc(C(C)(C)C)cc2)c1` (centres undefined)?
STEP inh: 2; SUMO1 PPI mod: 1; DNMT1 inh: -3; LMPTP inh: -1

What do the screens show for `CCCCN(C)C1=CC2=CC(=C(C#N)C#N)CCC2CC1` (centres undefined)?
Scp1 inh: -5; STEP inh: -271; SUMO1 PPI mod: 19; DNMT1 inh: active; LMPTP inh: 3

Results for C=Cc1c(C)c2cc3[nH]c(cc4nc(cc5nc(cc1[nH]2)C(C)=C5CCC(=O)O)C(CCC(=O)O)=C4C)c(C)c3C=C ?
Scp1 inh: 64*!; STEP inh: 1; SUMO1 PPI mod: 112*!; DNMT1 inh: 79*; LMPTP inh: 5

How did COc1ccc(NS(=O)(=O)c2ccc(C(=O)NCC3(N4CCOCC4)CCCCC3)cc2)cc1 do in these assays?
Scp1 inh: 0; STEP inh: 0; SUMO1 PPI mod: 40*; DNMT1 inh: -4; LMPTP inh: 0

What do the screens show for `Cc1ccc(NC(=O)CCN2CCN(CCO)CC2)cc1Br`?
Scp1 inh: -8; STEP inh: 1; SUMO1 PPI mod: 52*; DNMT1 inh: 1; LMPTP inh: -2

What do the screens show for `CSCCC(NC(=O)COc1ccccc1)C(=O)N(C)CC(=O)Nc1ccc(Cl)cc1` (centres undefined)?
Scp1 inh: -5; STEP inh: -2; SUMO1 PPI mod: -1; DNMT1 inh: 0; LMPTP inh: -1

What do the screens show for `CCc1ccc(S(=O)(=O)/N=C2\C=C(Nc3cccc(C(=O)O)c3)C(=O)c3ccccc32)cc1`?
Scp1 inh: 12; STEP inh: 4; SUMO1 PPI mod: 36; DNMT1 inh: 64*; LMPTP inh: 7

What do the screens show for `N#CCc1nc(C(c2ccccc2)c2ccccc2)no1`?
Scp1 inh: -10; STEP inh: -2; SUMO1 PPI mod: -1; DNMT1 inh: -24; LMPTP inh: 2

What do the screens show for `COc1cc(NC(=O)c2ccc(CNc3c(N4CCOCC4)c(=O)c3=O)cc2)cc(OC)c1`?
Scp1 inh: -16; STEP inh: 2; SUMO1 PPI mod: 43*; DNMT1 inh: -5; LMPTP inh: 0

How did CC(/C=C1\N=C(SCc2ccccc2Cl)SC1=O)=C\c1ccccc1 do in these assays?
Scp1 inh: -5; STEP inh: -2; SUMO1 PPI mod: 0; DNMT1 inh: 101*; LMPTP inh: 2

How did CCc1nn(CC(=O)NCCCc2ccccc2)c(=O)c2cc3c(OC)cccc3n12 do in these assays?
Scp1 inh: -11; STEP inh: 0; SUMO1 PPI mod: -3; DNMT1 inh: 49; LMPTP inh: 13

What do the screens show for `COc1ccc2nc3cc(Cl)ccc3c(Nc3ccc(O)c(CN4CCN(C)CC4)c3)c2c1`?
Scp1 inh: -10; STEP inh: 6; SUMO1 PPI mod: -65; DNMT1 inh: 68*; LMPTP inh: 22

Results for O=c1c2ccccc2sn1-c1ccc(F)cc1 ?
Scp1 inh: 81*; STEP inh: 2; SUMO1 PPI mod: 3; DNMT1 inh: 1; LMPTP inh: -2

Results for O=c1c2c(-c3ccccc3)csc2nc2c3ccccc3c(NCCN3CCOCC3)nn12 ?
Scp1 inh: 5; STEP inh: 9; SUMO1 PPI mod: 64*; DNMT1 inh: -3; LMPTP inh: 9

How did COC1CCN(C(=O)C2CCC(=O)N(CCc3cccc(F)c3)C2)CC1 (centres undefined) do in these assays?
Scp1 inh: 2; STEP inh: -1; SUMO1 PPI mod: -2; DNMT1 inh: 1; LMPTP inh: -2

How did O=C(/C=C/c1ccccc1)c1cc(Br)ccc(=O)c1O do in these assays?
Scp1 inh: -6; STEP inh: 11; SUMO1 PPI mod: 19; DNMT1 inh: 61*; LMPTP inh: 18

Results for COc1ccc2cc(C(=O)N/N=C/c3sc4ccccc4c3O)ccc2c1 ?
Scp1 inh: 85*; STEP inh: 18; SUMO1 PPI mod: -25; DNMT1 inh: -8; LMPTP inh: 51*

How did Cc1cc(C(=O)COC(=O)C(C)NC(N)=O)c(C)n1Cc1ccco1 (centres undefined) do in these assays?
Scp1 inh: 11; STEP inh: -1; SUMO1 PPI mod: 2; DNMT1 inh: -2; LMPTP inh: 2

How did CC1(Cc2cc(Cl)ccc2C(F)(F)F)C(=O)Nc2cc(-c3ccccc3Cl)ccc21 (centres undefined) do in these assays?
STEP inh: -2; SUMO1 PPI mod: -9; DNMT1 inh: -3; LMPTP inh: -2

Results for Cc1ccc(N(NC(=O)C(O)(c2ccccc2)c2ccccc2)C(=O)CCl)cc1 ?
Scp1 inh: -7; STEP inh: -5; SUMO1 PPI mod: 0; DNMT1 inh: 9; LMPTP inh: -1

How did O=C(OCc1ccccc1)N1C=CCC[C@@H]1c1c(Cl)cccc1Br do in these assays?
STEP inh: 1; SUMO1 PPI mod: 1; DNMT1 inh: 10; LMPTP inh: 3

Results for COc1cccc(CNC(=O)[C@@H]2CCCN2C(=O)[C@@H]2CCCN2C(=O)c2cccs2)c1 ?
SUMO1 PPI mod: 1; LMPTP inh: 0

What do the screens show for `C[C@H](CO)N1C[C@H](C)[C@@H](CN(C)Cc2ccc(Oc3ccccc3)cc2)Oc2cc(Br)ccc2S1(=O)=O`?
STEP inh: 0; SUMO1 PPI mod: 1; DNMT1 inh: -15; LMPTP inh: 1

Results for O=C(Nc1cccc(C(F)(F)F)c1)c1ccc2nc(-c3ccco3)c(-c3ccco3)nc2c1 ?
Scp1 inh: 84*; STEP inh: 2; SUMO1 PPI mod: 33; DNMT1 inh: 85*; LMPTP inh: 22
